The source of these data is PubChem BioAssay.

Calls of active or inactive are those of the source.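 The calls were made as follows, unless noted: active = viability at or under a set limit in both replicates, limit being median viability minus 3 SD (cut at about 48% in these data, passing the limit was not always enough); inconclusive = at or under the limit in just one replicate; inactive = at or above the limit in both replicates.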

Test [1] is described as follows: SK-BR-3 cell growth inhibitors, pilot screen, 24 h, human (AID 572;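 active = viability at or below 10% of carrier control in both of two separate runs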;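 also: compound exposure lasted between 18 and 24 h rather than exactly 24 h; 100% = carrier-treated control wells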). The conditions noted are these: SK-BR-3 viability, CellTiter-Glo luminescence, at 10 µM, stronger effect = lower value. For orientation: In ATP-based viability assays light output follows the ATP content of the culture.
Test [2] in a line: HUVEC growth inhibition – cell-based, human, primary screen (AID 575;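 active = viability at or below 30% in both replicate assays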;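 also: 100% = median of untreated cell wells with 0.1% DMSO on each plate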). The conditions noted are these: HUVEC proliferation, CellTiter-Glo luminescence, 72 h; at 10 µM; stronger effect = lower value. The gist of the method:
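System – primary HUVEC, no more than 12 passages · Medium – Low-serum (2% FBS) EBM, supplemented · Times – 72 h exposure, 37 °C, 5% CO2, 30 min RT equilibration · Measured by – luminescent ATP assay · Read-out – % viability relative to median vehicle-well signal on each plate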

The nature of test [3]: growth inhibitors of H69AR lung tumor, primary screen, human, duplicate replicates (AID 580).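 Also: 100% = mean luminescence of untreated wells and 0% = no signal.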 The settings on record: H69AR lung tumor cells viability, ATP luminescence, 72 h; at 10 µM; stronger effect = lower value.
A short description of test [4]: reversal of MRP1-mediated doxorubicin resistance, pilot screen, H69AR cells, doxorubicin co-treatment (AID 601;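 active = viability loss from added drug above about 55%, and viability with drug at most 40%, in both replicates, limit read from the data, passing the limit was not always enough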). The settings on record: CellTiter-Glo, 72 h, at 10 µM; for differential viability (reversal): stronger effect = higher value.
The nature of test [5]: 384-well plate pilot, post-Golgi transport modulator project, inhibition of yeast transport mutant growth (AID 636; in the data active = inhibition above about 31%). The settings on record: absorbance 615 nm, about 18 h, stronger effect = higher value.
Test [6] is described as follows: growth suppression of yeast trafficking mutant, preliminary HTS, modulators of trafficking downstream of Golgi apparatus project, 1536-format plate, OD 615 nm (AID 637; in the data active = inhibition above about 30%). The conditions noted are these: yeast transport mutant growth, absorbance 615 nm, 18 h; stronger effect = higher value.
[7] abbreviates: H69AR cells + 2 uM doxorubicin, measured here: viability with 2 uM doxorubicin, stronger effect = lower value.
The mark [8] stands for this setting: H69AR cells, compound alone cytotoxicity.

Broadly, the viability is a read-out of living cells in per cent, often relative to untreated cells. Broadly, the inhibition is the relative decrease from the control value, in per cent. For `COc1ccc(COC(=O)c2n[nH]c3ccccc23)cc1F`, the viability is 89% (inactive) in test [1]; 85.2% (inactive) in test [2]; 100% (inactive) in test [3]; 91.3% in test [4] (setting [7]); 100% in test [4] (setting [8]). Moreover, the differential viability (reversal) in test [4] (H69AR cells + 2 uM doxorubicin) is 8.74% (inactive). Besides, the inhibition in test [5] was -9.45% (inactive); in test [6], 3.82% (inactive).
Regarding `CCc1ccccc1OCCCCN1CCCC1`, the viability in test [1] is 124% (inactive); in test [2], 82% (inactive); in test [3], 89.1% (inactive); in test [4] (setting [7]), 78.2%; in test [4] (setting [8]), 89.1%. In addition, the differential viability (reversal) in test [4] (H69AR cells + 2 uM doxorubicin) is 10.8% (inactive). For the same molecule, the inhibition in test [5] is -5.06% (inactive); in test [6], -1.97% (inactive).
Take `C=CCNC(=O)C1CC(=O)N(c2ccc(OCC(=O)Nc3ccc(OC)cc3)cc2)C1` (stereo unspecified): the viability in test [1] was 99% (inactive); in test [2] it was 112% (inactive); in test [3] it was 108% (inactive); in test [4] (setting [7]), 103%; in test [4] (setting [8]), 108%. The differential viability (reversal) in test [4] (H69AR cells + 2 uM doxorubicin) is 5.12% (inactive). Further, the inhibition in test [5] was -0.81% (inactive); in test [6], -0.18% (inactive).
`Cn1ncc2c(Nc3ccccc3Br)ncnc21`: the viability is 109% (inactive) in test [1]; 101% (inactive) in test [2]; 106% (inactive) in test [3]; 92.8% in test [4] (setting [7]); 106% in test [4] (setting [8]). The differential viability (reversal) in test [4] (H69AR cells + 2 uM doxorubicin) was 13.5% (inactive). The inhibition in test [5] was -7.67% (inactive); in test [6], -2.55% (inactive).
For `Cc1ccc(CC2SC(=O)NC2=O)cc1Cl` (stereo unspecified), the viability in test [1] was 107% (inactive); in test [2], 75.8% (inactive); in test [3] it was 92.7% (inactive); in test [4] (setting [7]), 88.4%; in test [4] (setting [8]), 92.7%. In addition, the differential viability (reversal) in test [4] (H69AR cells + 2 uM doxorubicin) was 4.26% (inactive). Moreover, the inhibition was 3.42% (inactive) in test [5] and -2.26% (inactive) in test [6].
As to `Clc1ccc(Cl)c(-c2nn3c(Cn4cnc5ccccc54)nnc3s2)c1`, the viability was 78% (inactive) in test [1]; 98.5% (inactive) in test [2]; 102% (inactive) in test [3]; 96% in test [4] (setting [7]); 102% in test [4] (setting [8]). Moreover, the differential viability (reversal) in test [4] (H69AR cells + 2 uM doxorubicin) is 6.11% (inactive). Also, the inhibition in test [5] is -6.3% (inactive); in test [6], -0.18% (inactive).
For the molecule `O=C(NCc1ccco1)c1cc2cc3ccc(Cl)cc3nc2o1`, the viability in test [1] was 90% (inactive); in test [2], 21.4% (active); in test [3], 2.59% (active); in test [4] (setting [7]), 2.98%; in test [4] (setting [8]), 2.59%. The differential viability (reversal) in test [4] (H69AR cells + 2 uM doxorubicin) was -0.39% (inactive). In addition, the inhibition in test [5] was -0.65% (inactive); in test [6] it was 0% (inactive).
`COc1ccc(CCNc2oc(COc3ccc(F)cc3)nc2C#N)cc1`: the viability in test [1] is 164% (inactive); in test [2] it was 76.2% (inactive); in test [3] it was 93.7% (inactive); in test [4] (setting [7]), 91.1%; in test [4] (setting [8]), 93.7%. For the same molecule, in test [4] (H69AR cells + 2 uM doxorubicin), the differential viability (reversal) was 2.54% (inactive). Also, the inhibition was -4.73% (inactive) in test [5] and 1.27% (inactive) in test [6].
On to `Cn1c(=O)c2c(nc(NCCNC(=O)c3ccco3)n2Cc2ccccc2Cl)n(C)c1=O`, for which the viability in test [1] is 80% (inactive); in test [2], 112% (inactive); in test [3] it was 72.5% (inactive); in test [4] (setting [7]), 66.7%; in test [4] (setting [8]), 72.5%. For the same molecule, the differential viability (reversal) in test [4] (H69AR cells + 2 uM doxorubicin) is 5.75% (inactive). The inhibition in test [5] is -7.57% (inactive); in test [6] it was -4.36% (inactive).
In the case of `CCCCNc1cc(C(=O)O)cc(S(N)(=O)=O)c1Oc1ccccc1`, the viability in test [1] was 121% (inactive); in test [2], 87% (inactive); in test [3], 114% (inactive); in test [4] (setting [7]) it was 90.5%; in test [4] (setting [8]), 114%. Also, the differential viability (reversal) in test [4] (H69AR cells + 2 uM doxorubicin) is 23.6% (inactive). The values for the inhibition in test [5] and in test [6] were -1.56% (inactive) and 7.17% (inactive), respectively.
For the molecule `O=C(CSc1ccc(-c2ccccc2)nn1)N1CCOCC1`, the viability in test [1] was 94% (inactive); in test [2] it was 105% (inactive); in test [3], 95.2% (inactive); in test [4] (setting [7]) it was 82%; in test [4] (setting [8]) it was 95.2%. Besides, the differential viability (reversal) in test [4] (H69AR cells + 2 uM doxorubicin) is 13.2% (inactive). Also, the inhibition in test [5] is -6.44% (inactive); in test [6], -4.73% (inactive).
With `COc1ccc(OCCOC(=O)c2cccc(-n3cnnn3)c2)cc1`, the viability was 90% (inactive) in test [1]; 107% (inactive) in test [2]; 100% (inactive) in test [3]; 92.6% in test [4] (setting [7]); 100% in test [4] (setting [8]). Also, in test [4] (H69AR cells + 2 uM doxorubicin), the differential viability (reversal) is 7.56% (inactive). In addition, the results for the inhibition in test [5] and in test [6] were -8.36% (inactive) and 1.64% (inactive), respectively.
